According to ChEMBL document CHEMBL1255250, “Microbicidal properties and cytocidal selectivity of rhesus macaque theta defensins” (Antimicrob Agents Chemother, 2008):
The source made the active and inactive calls. The calls are words filed in the database; no cut-off is given here. Where a SMILES comes first, the peptide text is derived from it. Bridges are numbered along the chain shown (N, C = ends).

What was measured:
Escherichia coli [1] = test: Microbicidal activity against Escherichia coli ML35 in presence of 1.2 mM Calcium ions; format: functional, organism-based
Method in brief: (§1)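 Log-phase E. coli ML35 or C. albicans was incubated with increasing peptide concentrations in 10 mM PIPES, pH 7.4. The buffer contained 1.2 mM CaCl2 and 0.8 mM MgCl2, or no added divalent salts. Incubation was 2 h at 37°C, and survivors were counted as colonies.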

Staphylococcus aureus [2] = test: Microbicidal activity against Staphylococcus aureus 502a in presence of 0.8 mM Magnesium ions; format: functional, organism-based
Staphylococcus aureus [3] = test: Microbicidal activity against Staphylococcus aureus 502a using 10 mM Tris-HCl buffer in presence of 154 mM NaCl; format: functional, organism-based
Method in brief: (§2)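 Log-phase S. aureus was exposed to increasing peptide concentrations for 2 h at 37°C. Buffer was 10 mM PIPES, Tris-HCl or sodium phosphate, pH 7.4, with or without 154 mM NaCl. Killing was read by colony counting.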

Staphylococcus aureus [4] = test: Microbicidal activity against Staphylococcus aureus 502a at 0.5 to 2 ug/ml in presence of 10% human serum; format: functional, organism-based
Method in brief: (§3)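 S. aureus was incubated with a dose series of peptide in 10 mM PIPES, pH 7.4, containing 10% normal human serum. Bacterial killing was determined by colony counting and expressed as a percentage of killing in incubations lacking serum.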

Escherichia coli [5] = test: Microbicidal activity against Escherichia coli ML35 at <=8 ug/ml in presence of 10% heat-inactivated human serum; format: functional, organism-based
Method in brief: (§4)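 Human serum was heat-inactivated at 55°C for 30 min and clarified by centrifugation. E. coli was then exposed to a dose series of peptide in 10 mM PIPES, pH 7.4, with 10% of this serum. Killing was counted as colonies and expressed relative to incubations without serum.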

Candida albicans [6] = test: Microbicidal activity against Candida albicans 16820 in presence of 1.2 mM Calcium ions; format: functional, organism-based; method in brief: as §1
Candida albicans [7] = test: Microbicidal activity against Candida albicans 16820 using PIPES buffer in presence of NaCl; format: functional, organism-based
Method in brief: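 Log-phase C. albicans was incubated with peptide in 10 mM PIPES, pH 7.4, supplemented with NaCl, for 2 h at 37°C. Survivors were plated on Sabouraud dextrose agar and counted after 18–24 h at 37°C.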

Staphylococcus aureus [8] = test: Microbicidal activity against Staphylococcus aureus 502a at >= 2 ug/ml in presence of 10% human serum; format: functional, organism-based; method in brief: as §3
Staphylococcus aureus [9] = test: Microbicidal activity against Staphylococcus aureus 502a in presence of 1.2 mM Calcium ions; format: functional, organism-based
[10] = molecular target: Beta-galactosidase (Escherichia coli) (UniProt Q8VNN2); test: Inhibition of Escherichia coli ML35 Beta-galactosidase assessed as inhibition of o-nitrophenyl-beta-d-galactopyranoside hydrolysis at 4 ug/ml
Sequence of Beta-galactosidase (Escherichia coli) (Q8VNN2 whole entry, looked up): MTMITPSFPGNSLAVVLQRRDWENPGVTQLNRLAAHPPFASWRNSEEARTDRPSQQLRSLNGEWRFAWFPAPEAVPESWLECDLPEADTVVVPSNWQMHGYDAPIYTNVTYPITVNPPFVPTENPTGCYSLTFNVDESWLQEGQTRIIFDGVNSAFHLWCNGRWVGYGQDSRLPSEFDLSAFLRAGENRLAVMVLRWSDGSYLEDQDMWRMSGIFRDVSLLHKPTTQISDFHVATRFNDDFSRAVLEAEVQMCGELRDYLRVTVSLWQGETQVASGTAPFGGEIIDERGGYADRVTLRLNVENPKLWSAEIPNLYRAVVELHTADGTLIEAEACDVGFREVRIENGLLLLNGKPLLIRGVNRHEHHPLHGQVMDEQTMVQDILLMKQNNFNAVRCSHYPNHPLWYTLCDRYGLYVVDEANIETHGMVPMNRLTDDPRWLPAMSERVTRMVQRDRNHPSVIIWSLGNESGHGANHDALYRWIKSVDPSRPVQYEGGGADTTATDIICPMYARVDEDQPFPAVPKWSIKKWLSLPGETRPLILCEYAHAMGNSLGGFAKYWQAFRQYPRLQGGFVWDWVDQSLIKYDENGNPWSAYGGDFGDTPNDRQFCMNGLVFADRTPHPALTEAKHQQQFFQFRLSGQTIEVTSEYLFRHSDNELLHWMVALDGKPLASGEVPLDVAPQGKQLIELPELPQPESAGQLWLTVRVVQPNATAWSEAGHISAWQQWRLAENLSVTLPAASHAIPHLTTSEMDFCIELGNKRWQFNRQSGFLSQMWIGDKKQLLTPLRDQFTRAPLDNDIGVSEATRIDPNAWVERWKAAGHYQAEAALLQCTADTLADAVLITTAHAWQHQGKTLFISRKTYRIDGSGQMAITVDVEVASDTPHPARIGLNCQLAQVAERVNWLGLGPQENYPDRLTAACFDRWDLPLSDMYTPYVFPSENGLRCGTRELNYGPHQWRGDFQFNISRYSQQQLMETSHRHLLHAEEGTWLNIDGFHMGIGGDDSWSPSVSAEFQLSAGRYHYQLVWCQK

Staphylococcus aureus [11] = test: Microbicidal activity against Staphylococcus aureus 502a using 10 mM sodium phosphate buffer in presence of 154 mM NaCl; format: functional, organism-based; method in brief: as §2
Escherichia coli [12] = test: Microbicidal activity against Escherichia coli ML35 assessed as induction of cytoplasmic membrane permeabilization at 1 ug/ml; format: functional, organism-based
Method in brief: (§5)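 Log-phase E. coli ML35 (1–2 × 10^6 CFU/ml) was incubated with peptide (0–8 μg/ml final) in 10 mM PIPES, pH 7.4, containing 3 mM ONPG. ONPG hydrolysis was followed at 405 nm for 60 min. The rate was taken as the highest kinetic slope and corrected for peptide inhibition of β-galactosidase measured cell-free.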

Escherichia coli [13] = test: Microbicidal activity against Escherichia coli ML35 in presence of 0.8 mM Magnesium ions; format: functional, organism-based; method in brief: as §1
Staphylococcus aureus [14] = test: Microbicidal activity against Staphylococcus aureus 502a using 10 mM PIPES buffer in presence of 154 mM NaCl; format: functional, organism-based; method in brief: as §2
[15] = Inhibition of beta-galactosidase in cell-free system assessed as inhibition of o-nitrophenyl-beta-d-galactopyranoside hydrolysis
Staphylococcus aureus [16] = test: Microbicidal activity against Staphylococcus aureus 502a at 5 ug/ml in presence of <= 80 mM NaCl; format: functional, organism-based
Method in brief: (§6)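 S. aureus in log phase was incubated with 5 μg/ml peptide in 10 mM PIPES, pH 7.4, containing increasing NaCl for 2 h at 37°C. Killing was determined by colony counting and expressed as a percentage of killing in buffer alone.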

Staphylococcus aureus [17] = test: Microbicidal activity against Staphylococcus aureus 502a at 5 ug/ml in presence of 160 mM NaCl; format: functional, organism-based; method in brief: as §6
Escherichia coli [18] = test: Microbicidal activity against Escherichia coli ML35 at 16 ug/ml in presence of 10% heat-inactivated human serum; format: functional, organism-based; method in brief: as §4
Candida albicans [19] = test: Microbicidal activity against Candida albicans 16820 in presence of 0.8 mM Magnesium ions; format: functional, organism-based; method in brief: as §1
Candida albicans [20] = test: Microbicidal activity against Candida albicans 16820 assessed as log reduction in microbial count at 10 ug/ml using PIPES buffer
[21] = Selectivity index, ratio of MMC for Staphylococcus aureus 502a to hemolytic activity for human erythrocytes
[22] = Toxicity in human Erythrocyte assessed as hemolysis at 100 ug/ml in presence of 10% serum; format: cell-based
Method in brief: (§7)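 Erythrocytes from EDTA-anticoagulated human donor blood were washed in PBS or PiBS containing 4 mM EDTA, then resuspended without EDTA at 2% (vol/vol). Cells were incubated with peptide (0.3–100 μg/ml final) for 1 h at 37°C, with or without 10% autologous serum. Supernatant A405 was expressed relative to 1% Nonidet P-40 lysis.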

Escherichia coli [23] = test: Microbicidal activity against Escherichia coli ML35; format: functional
Method in brief: (§8)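 Log-phase organisms (1–2 × 10^6 CFU/ml) were exposed to serially diluted peptide (0.05–10.0 μg/ml final) in 10 mM PIPES, pH 7.4, with 5 mM glucose for 2 h at 37°C. Aliquots were serially diluted 1:10 to 1:10^6 in Trypticase soy or Sabouraud broth and grown 24–48 h at 37°C. MMC was the lowest concentration giving 99.9% viability loss in at least two experiments.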

Candida albicans [24] = test: Microbicidal activity against Candida albicans 16820; format: functional; method in brief: as §8
[25] = Toxicity in human Erythrocyte assessed as concentration required to achieve 3% hemolysis; format: cell-based
[26] = molecular target: Beta-galactosidase (Escherichia coli) (UniProt Q8VNN2); test: Inhibition of Escherichia coli ML35 beta-galactosidase assessed as inhibition of o-nitrophenyl-beta-d-galactopyranoside hydrolysis at 1 ug/ml after 60 mins; method in brief: as §5
Staphylococcus aureus [27] = test: Microbicidal activity against Staphylococcus aureus 502a; format: functional; method in brief: as §8
[28] = Toxicity in human Erythrocyte assessed as hemolysis at 100 ug/ml; format: cell-based; method in brief: as §7
Hs68 [29] = test: Cytotoxicity against human HS68 cells at <=100 ug/ml by MTT assay in presence of 10% FBS; format: cell-based
Method in brief: (§9)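 HS68 fibroblasts were grown in DMEM with 10% FBS and penicillin/streptomycin at 37°C and 5% CO2. Cells were seeded at 5 × 10^3 per well for 18 h. Medium was then switched to antibiotic-free DMEM with 0.4% or 10% FBS, as each line states, and peptide was added at 0–100 μg/ml for 1 h at 37°C. Wells were refed with growth medium and read by MTT in triplicate against no-peptide wells.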

Hs68 [30] = test: Cytotoxicity against human HS68 cells at <=100 ug/ml by MTT assay in presence of 0.4% FBS; format: cell-based; method in brief: as §9
[31] = molecular target: Beta-galactosidase (Escherichia coli) (UniProt Q8VNN2); test: Inhibition of Escherichia coli ML35 Beta-galactosidase assessed as hydrolysis of o-nitrophenyl-beta-d-galactopyranoside at 2 ug/ml

SMILES	Activity (Escherichia coli [1])	Activity (Staphylococcus aureus [2])	Activity (Escherichia coli [5])	Activity (Candida albicans [6])	Activity (Candida albicans [7])	Activity (Staphylococcus aureus [8])	Activity (Staphylococcus aureus [9])	Activity (Staphylococcus aureus [11])	Activity (Escherichia coli [12])	Activity (Escherichia coli [13])	Activity (Staphylococcus aureus [14])	Activity (Staphylococcus aureus [16])	Activity (Staphylococcus aureus [17])	Activity (Escherichia coli [18])	Activity (Candida albicans [19])	FC (Candida albicans [20])	Selectivity Index [21]	Activity [22]	MMC (Escherichia coli [23]) [µg/mL]	MMC (Candida albicans [24]) [µg/mL]	also measured
CC[C@H](C)[C@@H]1NC(=O)[C@@H]2CSSC[C@H](NC(=O)[C@H](CCCNC(=N)N)NC(=O)[C@@H]3CSSC[C@H](NC1=O)C(=O)N[C@@H]([C@H](C)O)C(=O)N[C@@H](CCCNC(=N)N)C(=O)NCC(=O)N[C@H](Cc1ccccc1)C(=O)N3)C(=O)N[C@@H](CC(C)C)C(=O)N[C@@H]1CSSC[C@@H](NC(=O)[C@H](C(C)C)NC(=O)CNC(=O)[C@H](CCCNC(=N)N)NC(=O)[C@H](CCCNC(=N)N)NC1=O)C(=O)N[C@@H](CCCNC(=N)N)C(=O)N2	Active	Active	inactive	inactive	inactive	Active	Active	Active	Active	Active	Active	Active	inactive	Active	inactive						Activity (Staphylococcus aureus [3]): Active; Activity (Staphylococcus aureus [4]): inactive; inhibition [10]: 36%; inhibition [15]: Dose-dependent effect
CC(C)C[C@@H]1NC(=O)[C@@H]2CSSC[C@H](NC(=O)[C@H](CCCNC(=N)N)NC(=O)[C@@H]3CSSC[C@H](NC1=O)C(=O)N[C@@H](CCCNC(=N)N)C(=O)N[C@@H](CCCNC(=N)N)C(=O)NCC(=O)N[C@@H](C(C)C)C(=O)N3)C(=O)N[C@@H](CC(C)C)C(=O)N[C@H]1CSSC[C@H](NC(=O)[C@H](C(C)C)NC(=O)CNC(=O)[C@H](CCCNC(=N)N)NC(=O)[C@H](CCCNC(=N)N)NC1=O)C(=O)N[C@@H](CCCNC(=N)N)C(=O)N2 (cyclo(CLCRRGVCRCLCRRGVCR); disulfide 1-10, 3-8, 12-17)	Active	Active	inactive	inactive	inactive	Active	Active	Active	Active	Active	Active	Active	inactive	Active	inactive	>3	6.2	Non-toxic	2	1	Activity (Staphylococcus aureus [3]): Active; inhibition [10]: 36%; inhibition [15]: Dose-dependent effect; Activity [25]: 6.2 µg/mL; inhibition [26]: Active; MMC (Staphylococcus aureus [27]): 1 µg/mL; Activity [28]: Non-toxic
CC[C@H](C)[C@@H]1NC(=O)[C@@H]2CSSC[C@H](NC(=O)[C@H](CCCNC(=N)N)NC(=O)[C@@H]3CSSC[C@H](NC1=O)C(=O)N[C@@H]([C@@H](C)O)C(=O)N[C@@H](CCCNC(=N)N)C(=O)NCC(=O)N[C@@H](Cc1ccccc1)C(=O)N3)C(=O)N[C@@H](CC(C)C)C(=O)N[C@H]1CSSC[C@H](NC(=O)[C@H](C(C)C)NC(=O)CNC(=O)[C@H](CCCNC(=N)N)NC(=O)[C@H](CCCNC(=N)N)NC1=O)C(=O)N[C@@H](CCCNC(=N)N)C(=O)N2 [listing 1 of 2 here]																		Non-toxic			Activity (Hs68 [29]): Non-toxic; Activity (Hs68 [30]): Non-toxic; Activity [25]: 5.5 µg/mL
CC[C@H](C)[C@@H]1NC(=O)[C@@H]2CSSC[C@H](NC(=O)[C@H](CCCNC(=N)N)NC(=O)[C@@H]3CSSC[C@H](NC1=O)C(=O)N[C@@H]([C@@H](C)O)C(=O)N[C@@H](CCCNC(=N)N)C(=O)NCC(=O)N[C@@H](Cc1ccccc1)C(=O)N3)C(=O)N[C@@H](CC(C)C)C(=O)N[C@H]1CSSC[C@H](NC(=O)[C@H](C(C)C)NC(=O)CNC(=O)[C@H](CCCNC(=N)N)NC(=O)[C@H](CCCNC(=N)N)NC1=O)C(=O)N[C@@H](CCCNC(=N)N)C(=O)N2 [listing 2 of 2 here]																>3	5.5		2	1	MMC (Staphylococcus aureus [27]): 1 µg/mL
CC[C@H](C)[C@@H]1NC(=O)C2CSSCC(NC(=O)[C@H](CCCNC(=N)N)NC(=O)[C@@H]3CSSC[C@H](NC1=O)C(=O)N[C@@H]([C@@H](C)O)C(=O)N[C@@H](CCCNC(=N)N)C(=O)NCC(=O)N[C@@H](Cc1ccccc1)C(=O)N3)C(=O)N[C@@H]([C@@H](C)CC)C(=O)N[C@H]1CSSC[C@H](NC(=O)[C@H](Cc3ccccc3)NC(=O)CNC(=O)[C@H](CCCNC(=N)N)NC(=O)[C@H]([C@@H](C)O)NC1=O)C(=O)N[C@@H](CCCNC(=N)N)C(=O)N2 (single isomer, unassigned)	Active	Active	inactive	inactive	inactive	Active	Active	inactive	inactive	Active	inactive	Active	inactive	Active	inactive	>3	14	Non-toxic	2.3	3	inhibition [31]: 78%; Activity (Staphylococcus aureus [4]): inactive; Activity [25]: 21 µg/mL; inhibition [26]: Active; MMC (Staphylococcus aureus [27]): 1.5 µg/mL; Activity [28]: Non-toxic
